Test results as given in ChEMBL document CHEMBL3621107, “Ring fusion strategy for synthesis and lead optimization of sulfur-substituted anthra[1,2-c][1,2,5]thiadiazole-6,11-dione derivatives as promising scaffold of antitumor agents” (Eur J Med Chem, 2015).

Legend:
Assay type in all cases: functional
[1] = test system: HL-60(TB); experiment: Cytotoxicity against human HL-60(TB) cells after 48 hrs by SRB assay; conditions: HL-60, 48 h
Procedure, shortened: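 NCI Developmental Therapeutics Program 60-cell-line screen, second stage: cells exposed to five concentrations (0.01, 0.1, 1, 10 and 100 μM). Growth is plotted against log10 concentration for each line, and GI50, TGI and LC50 are read from the dose-response curves.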

[2] = test system: K562; experiment: Cytotoxicity against human K562 cells after 48 hrs by SRB assay; conditions: K562, 48 h
Procedure, shortened: (§1)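 NCI-60 human tumour cell panel screen, second stage, run by the NCI Developmental Therapeutics Program. Compounds were tested at five concentrations (0.01, 0.1, 1, 10 and 100 μM). Percentage growth was plotted against log10 concentration for each cell line. GI50, TGI and LC50 were taken from these dose-response curves.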

[3] = test system: RPMI-8226; experiment: Cytotoxicity against human RPMI8226 cells after 48 hrs by SRB assay; conditions: RPMI-8226, 48 h
Procedure, shortened: (§2)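 Second-stage NCI-60 panel run by the NCI Developmental Therapeutics Program, covering nine tumour subpanels. Five concentrations were tested: 0.01, 0.1, 1, 10 and 100 μM. Percentage growth at each level was plotted against log10 drug concentration. GI50, TGI and LC50 were read from these dose-response curves. Subpanel MID values were divided into the full-panel MID to give selectivity ratios.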

[4] = Cytotoxicity against human EKVX cells after 48 hrs by SRB assay; procedure, shortened: as §1
[5] = test system: HOP-62; experiment: Cytotoxicity against human HOP62 cells after 48 hrs by SRB assay; conditions: HOP-62, 48 h; procedure, shortened: as §1
[6] = test system: HOP-92; experiment: Cytotoxicity against human HOP92 cells after 48 hrs by SRB assay; conditions: HOP-92, 48 h; procedure, shortened: as §1
[7] = test system: NCI-H226; experiment: Cytotoxicity against human NCI-H226 cells after 48 hrs by SRB assay; conditions: NCI-H226, 48 h; procedure, shortened: as §2
[8] = test system: HCC 2998; experiment: Cytotoxicity against human HCC2998 cells after 48 hrs by SRB assay; conditions: HCC 2998, 48 h; procedure, shortened: as §1
[9] = test system: HCT-116; experiment: Cytotoxicity against human HCT116 cells after 48 hrs by SRB assay; conditions: HCT-116, 48 h; for CC50: read-out: LC50 (the source's name); procedure, shortened: as §1
[10] = test system: HCT-15; experiment: Cytotoxicity against human HCT15 cells after 48 hrs by SRB assay; conditions: HCT-15, 48 h; procedure, shortened: as §1
[11] = test system: KM12; experiment: Cytotoxicity against human KM12 cells after 48 hrs by SRB assay; conditions: KM12, 48 h; procedure, shortened: as §1
[12] = test system: SF-295; experiment: Cytotoxicity against human SF295 cells after 48 hrs by SRB assay; conditions: SF-295, 48 h; procedure, shortened: as §2
[13] = test system: SNB-19; experiment: Cytotoxicity against human SNB19 cells after 48 hrs by SRB assay; conditions: SNB-19, 48 h; procedure, shortened: as §2
[14] = test system: LOX IMVI; experiment: Cytotoxicity against human LOXIMVI cells after 48 hrs by SRB assay; conditions: for CC50: read-out: LC50 (the source's name); procedure, shortened: as §1
[15] = test system: Malme-3M; experiment: Cytotoxicity against human MALME-3M cells after 48 hrs by SRB assay; procedure, shortened: as §1
[16] = test system: M14; experiment: Cytotoxicity against human M14 cells after 48 hrs by SRB assay; conditions: M14, 48 h; procedure, shortened: as §1
[17] = test system: SK-MEL-28; experiment: Cytotoxicity against human SK-MEL-28 cells after 48 hrs by SRB assay; conditions: SK-MEL-28, 48 h; for CC50: read-out: LC50 (the source's name); procedure, shortened: as §2
[18] = test system: OVCAR-4; experiment: Cytotoxicity against human OVCAR4 cells after 48 hrs by SRB assay; conditions: OVCAR-4, 48 h; procedure, shortened: as §2
[19] = test system: OVCAR-5; experiment: Cytotoxicity against human OVCAR5 cells after 48 hrs by SRB assay; conditions: OVCAR-5, 48 h; procedure, shortened: as §2
[20] = test system: A498; experiment: Cytotoxicity against human A498 cells after 48 hrs by SRB assay; conditions: A498, 48 h; procedure, shortened: as §1
[21] = test system: ACHN; experiment: Cytotoxicity against human ACHN cells after 48 hrs by SRB assay; procedure, shortened: as §1
[22] = test system: CAKI-1; experiment: Cytotoxicity against human Caki1 cells after 48 hrs by SRB assay; conditions: CAKI-1, 48 h; procedure, shortened: as §1
[23] = test system: MCF7; experiment: Cytotoxicity against human MCF7 cells after 48 hrs by SRB assay; conditions: MCF7, 48 h; procedure, shortened: as §1
[24] = test system: MDA-MB-231; experiment: Cytotoxicity against human MDA-MB-231 cells after 48 hrs by SRB assay; conditions: MDA-MB-231, 48 h; procedure, shortened: as §2
[25] = test system: BT-549; experiment: Cytotoxicity against human BT549 cells after 48 hrs by SRB assay; conditions: BT-549, 48 h; procedure, shortened: as §1
[26] = test system: MDA-MB-468; experiment: Cytotoxicity against human MDA-MB-468 cells after 48 hrs by SRB assay; conditions: MDA-MB-468, 48 h; procedure, shortened: as §2
[27] = Cytotoxicity against human leukemia cells assessed as growth inhibition after 48 hrs by SRB assay; conditions: Leukemia cell
Procedure, shortened: (§3)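 Values come from the NCI-60 five-dose panel (0.01–100 µM). The subpanel MID is the mean GI50 over the lines of that tumour subpanel. The selectivity ratio is the full-panel MID divided by the subpanel MID; 3–6 is rated moderate and >6 high.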

[28] = Cytotoxicity against human non-small cell lung cancer cells assessed as growth inhibition after 48 hrs by SRB assay; conditions: Cancer cell lines; procedure, shortened: as §3
[29] = Cytotoxicity against human melanoma cells assessed as growth inhibition after 48 hrs by SRB assay; conditions: Melanoma cell; procedure, shortened: as §3
[30] = Cytotoxicity against human breast cancer cells assessed as growth inhibition after 48 hrs by SRB assay; conditions: Cancer cell lines; procedure, shortened: as §3

O=C1c2ccccc2C(=O)c2c1cc(Sc1ccc(F)cc1F)c1nsnc21
GI50 [1]: 2.68 µM | LC50 [1]: > 100 µM | TGI [1]: 7.7 µM | GI50 [2]: 3.32 µM | LC50 [2]: 68.4 µM | TGI [2]: 11.8 µM | GI50 [3]: 2.2 µM | LC50 [3]: 63.9 µM | TGI [3]: 8.08 µM | GI50 [4]: 20.8 µM | LC50 [4]: > 100 µM | TGI [4]: 66.5 µM | GI50 [5]: 1.82 µM | LC50 [5]: 6.01 µM | TGI [5]: 3.3 µM | GI50 [6]: 2.03 µM | LC50 (concentration giving 50% net cell kill) [6]: 16.3 µM | TGI [6]: 5.01 µM | GI50 [7]: 3.09 µM | LC50 (concentration killing 50% of starting cells) [7]: 59.1 µM | TGI [7]: 11.1 µM | GI50 [8]: 11.3 µM | LC50 [8]: 56.4 µM | TGI [8]: 25.3 µM | GI50 [9]: 1.55 µM | TGI [9]: 3.22 µM | CC50 [9]: 6.69 µM | GI50 [10]: 2.84 µM | LC50 [10]: 50 µM | TGI [10]: 12.9 µM | GI50 [11]: 9.91 µM | LC50 (concentration killing 50% of cells) [11]: > 100 µM | TGI [11]: 77.3 µM | GI50 [12]: 9 µM | LC50 [12]: > 100 µM | TGI [12]: 44.2 µM | GI50 [13]: 13.9 µM | LC50 [13]: 68.6 µM | TGI [13]: 30.9 µM | GI50 [14]: 1.21 µM | TGI [14]: 2.64 µM | CC50 [14]: 5.77 µM | GI50 [15]: 3.26 µM | LC50 [15]: 41.7 µM | TGI [15]: 8.65 µM | GI50 [16]: 3.72 µM | LC50 [16]: 43 µM | TGI [16]: 15.8 µM | GI50 [17]: 1.87 µM | TGI [17]: 3.81 µM | CC50 [17]: 7.75 µM | GI50 [18]: 0.34 µM | LC50 [18]: 4.18 µM | TGI [18]: 1.38 µM | GI50 [19]: 8.18 µM | LC50 [19]: 63.3 µM | TGI [19]: 24 µM | GI50 [20]: 2.26 µM | LC50 (concentration killing 50% of cells) [20]: > 100 µM | TGI [20]: 58.5 µM | GI50 [21]: 1.85 µM | LC50 [21]: 7.14 µM | TGI [21]: 3.63 µM | GI50 [22]: 2.51 µM | LC50 (concentration causing 50% net cell kill) [22]: > 100 µM | TGI [22]: 7.04 µM | GI50 [23]: 1.31 µM | LC50 (concentration killing 50% of cells) [23]: 7.39 µM | TGI [23]: 3.11 µM | GI50 [24]: 1.2 µM | LC50 (concentration killing 50% of cells) [24]: 12.9 µM | TGI [24]: 3.61 µM | GI50 [25]: 3.99 µM | LC50 [25]: 43 µM | TGI [25]: 17.2 µM | GI50 [26]: 0.45 µM | LC50 [26]: 4.19 µM | TGI [26]: 1.52 µM | GI50 [27]: 2.16 µM | GI50 [28]: 19 µM | GI50 [29]: 2.12 µM | GI50 [30]: 1.77 µM

O=C1c2ccccc2C(=O)c2c1cc(Sc1ccccc1Br)c1nsnc21
GI50 [1]: 17.8 µM | LC50 [1]: > 50 µM | TGI [1]: > 50 µM | GI50 [2]: 18.5 µM | LC50 [2]: > 50 µM | TGI [2]: > 50 µM | GI50 [3]: 11.3 µM | LC50 [3]: > 50 µM | TGI [3]: > 50 µM | GI50 [4]: > 50 µM | LC50 [4]: > 50 µM | TGI [4]: > 50 µM | GI50 [5]: 13.3 µM | LC50 [5]: > 50 µM | TGI [5]: 30.4 µM | GI50 [6]: 18.4 µM | LC50 (concentration giving 50% net cell kill) [6]: > 50 µM | TGI [6]: > 50 µM | GI50 [7]: 19.4 µM | LC50 (concentration killing 50% of starting cells) [7]: > 50 µM | TGI [7]: > 50 µM | GI50 [8]: > 50 µM | LC50 [8]: > 50 µM | TGI [8]: > 50 µM | GI50 [9]: 7.87 µM | TGI [9]: 19.9 µM | CC50 [9]: > 50 µM | GI50 [10]: 12.3 µM | LC50 [10]: > 50 µM | TGI [10]: > 50 µM | GI50 [11]: 41.9 µM | LC50 (concentration killing 50% of cells) [11]: > 50 µM | TGI [11]: > 50 µM | GI50 [12]: 40.6 µM | LC50 [12]: > 50 µM | TGI [12]: > 50 µM | GI50 [13]: 32.2 µM | LC50 [13]: > 50 µM | TGI [13]: > 50 µM | GI50 [14]: 12.6 µM | TGI [14]: > 50 µM | CC50 [14]: > 50 µM | GI50 [15]: 16.8 µM | LC50 [15]: > 50 µM | TGI [15]: 40.2 µM | GI50 [16]: 17.4 µM | LC50 [16]: > 50 µM | TGI [16]: > 50 µM | GI50 [17]: 20.9 µM | TGI [17]: > 50 µM | CC50 [17]: > 50 µM | GI50 [18]: 2.78 µM | LC50 [18]: 30.1 µM | TGI [18]: 10.1 µM | GI50 [19]: 3.44 µM | LC50 [19]: > 50 µM | TGI [19]: > 50 µM | GI50 [20]: 10.7 µM | LC50 (concentration killing 50% of cells) [20]: > 50 µM | TGI [20]: > 50 µM | GI50 [21]: 12.8 µM | LC50 [21]: > 50 µM | TGI [21]: 32.5 µM | GI50 [22]: 17.2 µM | LC50 (concentration causing 50% net cell kill) [22]: > 50 µM | TGI [22]: > 50 µM | GI50 [23]: 7.28 µM | LC50 (concentration killing 50% of cells) [23]: 37.8 µM | TGI [23]: 16.6 µM | GI50 [24]: 7.52 µM | LC50 (concentration killing 50% of cells) [24]: > 50 µM | TGI [24]: 37.3 µM | GI50 [25]: 20.5 µM | LC50 [25]: > 50 µM | TGI [25]: > 50 µM | GI50 [26]: 0.95 µM | LC50 [26]: 4.2 µM | TGI [26]: 2 µM | GI50 [27]: 12.8 µM | GI50 [28]: 19.3 µM | GI50 [29]: 12.9 µM | GI50 [30]: 9.62 µM
